The test system of data set [1] is H9c2. Nature of the data set: Cardioprotective activity against rat H9c2 cells assessed as reduction in H2O2-induced cell death at 20 uM incubated for 24 hrs followed by H2O2 stimulation and measured after 2 hrs by MTT assay. In kind it is functional, cell-based. Summed up:
(§1)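 Serum-starved H9c2 cells in DMEM/F12 with 10% FBS were seeded at 5×10^3 cells/well and attached overnight. They were pretreated 24 h with compound at 2.5, 5, 10 or 20 µM, then exposed to 250 µM H2O2 for 2 h. MTT (4 mg/mL) ran 4 h at 37 °C, formazan was dissolved in DMSO, and OD was read at 490 nm. Viability is % of untreated control, from three independent experiments, mean ± SD.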
(Formazan colour is commonly taken as a measure of viable cells.)

Data set [2] addresses T1, Nuclear factor erythroid 2-related factor 2 (Rattus norvegicus) (UniProt O54968).
T1 sequence (whole entry): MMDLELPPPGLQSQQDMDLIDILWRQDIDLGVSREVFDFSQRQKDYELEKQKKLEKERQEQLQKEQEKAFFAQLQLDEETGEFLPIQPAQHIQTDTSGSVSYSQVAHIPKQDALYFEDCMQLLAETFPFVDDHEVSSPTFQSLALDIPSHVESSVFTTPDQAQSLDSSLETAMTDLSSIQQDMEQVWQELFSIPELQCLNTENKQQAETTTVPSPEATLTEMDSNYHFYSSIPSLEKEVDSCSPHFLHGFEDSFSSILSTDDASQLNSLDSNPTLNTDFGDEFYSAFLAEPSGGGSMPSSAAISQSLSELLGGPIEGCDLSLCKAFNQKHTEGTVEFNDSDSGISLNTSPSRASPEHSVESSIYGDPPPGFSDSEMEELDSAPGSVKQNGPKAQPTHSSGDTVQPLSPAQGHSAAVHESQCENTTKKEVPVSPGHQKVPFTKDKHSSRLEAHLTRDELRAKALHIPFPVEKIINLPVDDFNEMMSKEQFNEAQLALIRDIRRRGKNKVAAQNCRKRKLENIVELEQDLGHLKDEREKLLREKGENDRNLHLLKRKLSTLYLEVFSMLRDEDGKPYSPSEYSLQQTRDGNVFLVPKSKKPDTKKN
Nature of the data set: Activation of Nrf2 in rat H9c2 cells assessed as upregulation of NQO1 at 10 uM incubated for 24 hrs followed by H2O2 stimulation and measured after 2 hrs by Western blot analysis. In kind it is cell-based.

In data set [3] the test system is H9c2. In words: Cardioprotective activity against rat H9c2 cells assessed as reduction in H2O2-induced cell death at 10 uM incubated for 24 hrs followed by H2O2 stimulation and measured after 2 hrs by MTT assay. In kind it is functional, cell-based. The procedure, abridged:
as §1

For data set [4], the system named is H9c2. Nature of the data set: Cardioprotective activity against rat H9c2 cells assessed as reduction in H2O2-induced cell death at 2.5 uM incubated for 24 hrs followed by H2O2 stimulation and measured after 2 hrs by MTT assay. In kind it is functional, cell-based. The procedure, abridged:
as §1

For data set [5], the target named is T1, Nuclear factor erythroid 2-related factor 2 (Rattus norvegicus). Nature of the data set: Activation of Nrf2 in rat H9c2 cells assessed as induction of Nrf2 nuclear translocation at 10 uM incubated for 24 hrs followed by H2O2 stimulation and measured after 2 hrs by Western blot analysis. The data set is classed as cell-based.
Data set [6] has the same target. Nature of the data set: Activation of Nrf2 in rat H9c2 cells assessed as upregulation of HO1 at 10 uM incubated for 24 hrs followed by H2O2 stimulation and measured after 2 hrs by Western blot analysis. In kind it is cell-based. (In general: Immunoblotting shows a protein as a band on a membrane.)
For data set [7], the system named is H9c2. In words: Cardioprotective activity against rat H9c2 cells assessed as reduction in H2O2-induced LDH release at 10 uM incubated for 24 hrs followed by H2O2 stimulation and measured after 2 hrs by LDH release assay. The data set is classed as functional, cell-based. Summed up:
(§2)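 Cells were cultured in DMEM/F12 with 10% FBS and serum-starved, then pre-incubated 24 h with compound at 10 or 20 µM before 2 h with 250 µM H2O2. LDH release rate was measured with a cytotoxicity detection kit by absorbance at 490 nm. Three independent experiments, mean ± SD, one-way ANOVA with Tukey test.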
Background: LDH leaks from cells whose membrane has failed.

Data set [8] relates to H9c2. In words: Cytotoxicity against rat H9c2 cells assessed as reduction in cell viability at 0.1 to 100 uM incubated for 24 hrs by MTT assay. The data set is classed as cell-based. To be noted: h9c2, 24 h. Summed up:
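H9c2 cells were seeded at 5×10^3 cells/well, attached overnight and given compound at 0.1, 1, 10 or 100 µM for 24 h, with 0.01% DMSO medium as control. Compounds were DMSO stocks diluted in medium. MTT (4 mg/mL, 4 h, 37 °C) was read at OD 490 nm after DMSO solubilisation. Viability is % of control, from three experiments.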

For data set [9], the system named is H9c2. Nature of the data set: Cardioprotective activity against rat H9c2 cells assessed as reduction in H2O2-induced LDH release at 20 uM incubated for 24 hrs followed by H2O2 stimulation and measured after 2 hrs by LDH release assay. The data set is classed as functional, cell-based. The procedure, abridged:
as §2

For data set [10], the system named is H9c2. Nature of the data set: Cardioprotective activity against rat H9c2 cells assessed as reduction in H2O2-induced cell death at 5 uM incubated for 24 hrs followed by H2O2 stimulation and measured after 2 hrs by MTT assay. The data set is classed as functional, cell-based. Summed up: as §1
Data set [11] addresses T1, Nuclear factor erythroid 2-related factor 2 (Rattus norvegicus). Nature of the data set: Activation of Nrf2 in rat H9c2 cells assessed as upregulation of HO1 incubated for 24 hrs followed by H2O2 stimulation and measured after 2 hrs by Western blot analysis. In kind it is cell-based.
The subject of data set [12] is H9c2. Nature of the data set: Inhibition of H2O2-induced ROS accumulation in rat H9c2 cells at 10 uM incubated for 24 hrs followed by H2O2 stimulation and measured after 2 hrs by DHE staining based fluorescence microscopy. The data set is classed as functional, cell-based. Summed up:
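H9c2 cells at 2.5×10^5 cells/well attached overnight, were preincubated 24 h with 10 µM, then given H2O2 (250 µM) for 2 h. Dihydroethidium (5 µM) was loaded for 30 min at 37 °C. Ethidium fluorescence (ex 488/em […] nm) was imaged by fluorescence microscopy at 200×.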

For data set [13], the target named is T1, Nuclear factor erythroid 2-related factor 2 (Rattus norvegicus). In words: Activation of Nrf2 in rat H9c2 cells assessed as upregulation of NQO1 incubated for 24 hrs followed by H2O2 stimulation and measured after 2 hrs by Western blot analysis. In kind it is cell-based.
For data set [14], the system named is H9c2. In words: Increase in H2O2-induced Nrf2 expression in rat H9c2 cells at 20 uM incubated for 24 hrs followed by H2O2 stimulation and measured after 2 hrs by Western blot analysis. In kind it is functional, cell-based. Summed up: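 Pretreatment was 20 µM for 24 h, then 250 µM H2O2 for 2 h. Cytoplasmic and nuclear fractions were extracted for Western blot: 5% milk/TBS-0.1% Tween blocking 2 h, primary antibodies overnight at 4 °C, HRP anti-rabbit secondary (1:5000) 2 h. Signals were normalised to Lamin B1 (nuclear) or GAPDH (cytoplasmic), n=3, mean ± SD.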

The target in data set [15] is T1, Nuclear factor erythroid 2-related factor 2 (Rattus norvegicus). In words: Activation of Nrf2 in rat H9c2 cells assessed as induction of Nrf2 nuclear translocation incubated for 24 hrs followed by H2O2 stimulation and measured after 2 hrs by Western blot analysis. The data set is classed as cell-based.

SMILES strings stand for the structures. Calls of active or inactive are those of the source. The rule behind the calls is not given here.

Take `COc1ccc2c(c1)OS(=O)(=O)N=C2`: the result with H9c2 [1] was Active.

For the compound `O=S1(=O)N=Cc2c(F)cccc2O1`, in the data set on H9c2 [1], the result was Active.

`CCN(CC)c1ccc2c(c1)OS(=O)(=O)N=C2`: the outcome in the data set with H9c2 [1] was Active.

Turning to `COc1ccc2c(c1)C=NS(=O)(=O)O2`, the result with H9c2 [1] was Active.

For the compound `O=c1cc(-c2ccc(O)c(O)c2)oc2cc(O)cc(O)c12`, the result (in data set [2]; in the data set with H9c2 [3]; in data set [5]; in data set [6]; in the data set with H9c2 [1]) was Active. Also, the result in the data set on H9c2 [4] was inactive.

For `CC(C)(C)c1cccc2c1OS(=O)(=O)N=C2`, the outcome in the data set with H9c2 [1] was inactive.

For `O=S1(=O)N=Cc2cccc(F)c2O1`, in the data set on H9c2 [1], the result was Active.

As to `O=S1(=O)N=Cc2ccccc2O1`, in the data set on H9c2 [1], the outcome was Active.

As to `Cc1ccc2c(c1)OS(=O)(=O)N=C2`, in the data set on H9c2 [1], the outcome was Active.

On to `Cc1ccc2c(c1)C=NS(=O)(=O)O2`, for which, in the data set with H9c2 [1], the outcome was Active.

Take `O=S1(=O)N=Cc2ccc(F)cc2O1`: the outcome with H9c2 [7] and with H9c2 [4] was inactive. In addition, the result in the data set on H9c2 [3], in the data set with H9c2 [1] and in the data set on H9c2 [9] was Active. Moreover, in the data set with H9c2 [8], the Activity result is given as “Non-Toxic”.

Consider `O=S1(=O)N=Cc2cccc(Cl)c2O1`, for which, in the data set with H9c2 [1], the outcome was Active.

Take `COc1cccc2c1OS(=O)(=O)N=C2`: the outcome in the data set with H9c2 [1] was Active.

As for `O=S1(=O)N=Cc2cc(Cl)ccc2O1`, in the data set with H9c2 [1], the result was Active.

In the case of `O=S1(=O)N=Cc2cc(Br)ccc2O1`, the result in the data set on H9c2 [7] and with H9c2 [4] was inactive. The outcome in the data set on H9c2 [3], with H9c2 [1] and in the data set with H9c2 [9] was Active. The Activity entry in the data set with H9c2 [8] was “Non-Toxic”.

Turning to `O=S1(=O)N=Cc2ccc(Cl)cc2O1`, the result (in the data set on H9c2 [7]; with H9c2 [10]; in [2]; in the data set with H9c2 [3]; in data set [5]; in data set [6]) was Active. Moreover, the outcome with H9c2 [1], in the data set with H9c2 [14] and in the data set with H9c2 [9] was Active. Further, the result with H9c2 [4] was inactive. Besides, the Activity entry with H9c2 [8] was “Non-Toxic”; in data set [11], “Dose-dependent effect”; in data set [13], “Dose-dependent effect”; in data set [15], “Dose-dependent effect”. For the same compound, the inhibition result in the data set with H9c2 [12] was “Active”.

Turning to `O=S1(=O)N=Cc2c(ccc3ccccc23)O1`, in the data set with H9c2 [1], the outcome was Active.
